Most compounds without a hit are left out; they make up all but 9.8% or so of the library.
WT yeast gro inh: growth inhibition of WT yeast, mitochondrial fusion screen. mitochondrial fusion phenotypic screen, WT strain. inhibition, % at 10 µM. 190,000 compounds, 2.1% hits. AID 1362; in the data active = inhibition above about 58%; tested in S. cerevisiae
Rad51 HR inh: blocks human Rad51 in homologous recombination. AID 1385. inhibition, % at 10 µM. 200,000 compounds, 0.085% hits. hRad51 DNA strand exchange, fluorescence dequenching;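 active = inhibition above 40% at the single screening dose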;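 also: 0% = DMSO control wells and 100% = blanks with heterologous ssDNA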
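Read-out basis: percent inhibition relative to plate controls and blanks / Assay system: human Rad51 nucleoprotein filaments preassembled on unlabelled ssDNA / Timing: filaments 15 min 37 °C, then compound 30 min / Control set: per-plate controls and blanks / Technique: fluorescence dequenching at 485/520 nm / Compound: 10 µM final, single point / Also added: Fluorescein- and BHQ1-tagged 47-mer duplex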
PMI act hi M6P: increases human PMI activity with near-saturating mannose 6-phosphate. P34949. coupled PMI enzyme assay, resazurin fluorescence, 20 min; stronger effect = higher value; 1 = untreated enzyme, 0 = substrate-free blank. activation factor at 20 µM. 190,000 compounds, 0.34% hits. AID 1216;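 active = activation factor of 2 or more at 20 µM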
Target sequence (P34949 whole entry, looked up): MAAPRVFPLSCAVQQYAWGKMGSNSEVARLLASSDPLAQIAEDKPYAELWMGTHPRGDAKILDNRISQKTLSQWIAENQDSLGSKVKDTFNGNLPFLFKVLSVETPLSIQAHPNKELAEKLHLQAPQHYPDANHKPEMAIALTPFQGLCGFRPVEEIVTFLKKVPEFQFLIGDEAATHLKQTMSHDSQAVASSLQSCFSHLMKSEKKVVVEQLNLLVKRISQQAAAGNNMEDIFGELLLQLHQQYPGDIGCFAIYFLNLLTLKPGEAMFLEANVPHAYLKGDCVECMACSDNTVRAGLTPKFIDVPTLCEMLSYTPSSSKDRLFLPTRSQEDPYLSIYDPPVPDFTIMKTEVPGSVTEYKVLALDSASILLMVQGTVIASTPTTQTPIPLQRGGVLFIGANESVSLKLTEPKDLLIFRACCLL
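test system = human PMI in coupled enzyme assay | medium = HEPES-buffered pH 7.4 with magnesium and detergent | also added = 1.0 mM mannose-6-phosphate substrate with 0.22 mM NADP+ | compound = 20 µM single dose | times = 20 min incubation at room temperature | measured by = resorufin fluorescence (Ex 544/Em 590 nm) from resazurin via diaphorase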
Calpain2 inh: blocks pig calpain II enzyme activity. purified calpain II, fluorogenic peptide substrate, 30 min. inhibition, % at 16 µM. 220,000 compounds, 0.37% hits. AID 1236;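 active = inhibition above about 50%, limit read from the data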
L major viab: Leishmania major promastigote growth inhibition; Leishmania major promastigotes, resazurin fluorescence viability; inhibition, % at 10 µM; 200,000 compounds, 9% hits; in the data active = inhibition above about 50%;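 also: promastigotes grown with compound for 44 hours at 28 °C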
PMI activator: activators of human phosphomannose isomerase; purified human PMI, coupled resazurin fluorescence, 20 min; stronger effect = higher value; 1 = vehicle control, 0 substrate-free wells; 190,000 compounds, 0.005% hits; P34949; activation factor at 20 µM;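 active = activation factor of 2 or more at 20 µM, relative to plate controls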
Numbers without * were called inactive; i = inactive; . = no result given.

SMILES | WT yeast gro inh | Rad51 HR inh | PMI act hi M6P | Calpain2 inh | L major viab | PMI activator
COc1ccc(/C=C/C(=O)NCCCc2ccccc2)cc1 | 0 | 14 | 0.9 | 1 | -6 | 1
CN(C)CCCN(Cc1ccccc1)C(=S)Nc1ccc(OC(F)F)cc1 | 1 | 0 | 1 | 0 | 99* | 0.9
CC1(C)CC(NC(=O)COc2ccc3ccccc3c2)CC(C)(C)N1 | -2 | -6 | 0.9 | 24 | 83* | 0.9
Cc1noc(C)c1COc1ccc(C(=O)OCc2nnc(-c3ccc(Cl)cc3)o2)cc1 | -11 | -2 | 0.8 | 51* | 1 | 0.9
NS(=O)(=O)c1ccc(CCNCc2cc(Br)ccc2OCc2ccccc2)cc1 | 1 | 3 | 1.2 | 45 | 55* | 1.1
CCCCNC(=O)c1c[nH]c2ccc(S(=O)(=O)N3CCOCC3)cc2c1=O | -13 | 0 | 0.9 | -19 | 1 | 1
COc1cc(/C=C2\SC(=Nc3ccccc3)N(Cc3ccco3)C2=O)ccc1OC(C)C(=O)O (stereo not drawn) | 11 | 5 | 1 | -17 | -10 | 1
Cc1ccc([N+](=O)[O-])c(OCCN2C(=O)NC(C)(C)C2=O)c1 | 12 | 20 | 1 | -14 | -5 | 0.9
COc1ccc(C)cc1S(=O)(=O)N(CC(=O)N1CCOCC1)Cc1ccccc1 | -14 | -2 | 0.9 | -5 | -1 | 0.9
CC/C(=N\NC(=S)Nc1cc(C)ccc1C)c1ccc(OC(F)F)cc1 | 66* | -3 | 1 | 21 | 74* | 0.9
CC1(C)Cc2ccccc2-c2nc(NCCO)n(-c3ccccc3)c(=O)c21 | 9 | 10 | 1.1 | i | -2 | 1.1
COc1ccc(-c2cc(C(F)(F)F)nc(SCCC(=O)N3CCN4CCCC4C3)n2)cc1 (stereo not drawn) | -3 | 7 | 1 | -92 | 55* | 1
CN(C)CCNc1nc2sc3c(c2c(=O)n1CCc1ccccc1)CCCCC3 | . | -1 | . | -8 | . | .
C/C(=N\Nc1ccccc1Cl)c1ccc(-n2ccnc2)cc1 | 35 | 2 | 2.7* | 37 | 10 | 1.7
COc1ccc(OCCNc2cc(N3CCOCC3)ccc2[N+](=O)[O-])cc1 | 5 | . | 0.9 | 93* | 6 | 1.1
CCCC(=O)C1=C(O)C(c2cccc(Oc3ccccc3)c2)CCC1=O (stereo not drawn) | 67* | -5 | 1.1 | 20 | -8 | 1.2
CC(=O)c1cccc(NC(=O)C=C(C)C)c1 | 12 | -1 | 1 | -7 | 98* | 1
COC(=O)c1ccc2nc(C)c(C)nc2c1 | -5 | 1 | 1 | 13 | -4 | 1.1
OC(CCCCN1CCCCC1)c1ccccc1 (stereo not drawn) | 2 | 2 | 1.1 | -36 | 54* | 1.1
O=C(C1=C[C@H](c2csc3ccccc23)C[C@H](OCc2ccc(CO)cc2)O1)N1CCCCCCC1 | . | -7 | . | . | . | .
Cc1cc(C)n(NC(=S)NC2CCCCC2)c(=O)c1C#N | . | 12 | . | 20 | . | .
Cc1oc(-c2ccc(Cl)cc2)nc1CN1CCCC(C(=O)NCCCN2CCOCC2)C1 (stereo not drawn) | -21 | . | 1 | -35 | 76* | 1
O=C1CCN(C(=O)CSc2ccc(Cl)cc2)N1 | 3 | 2 | 1 | 23 | -7 | 0.9
COc1ccc2nc(SCC(=O)Nc3ccccc3)[nH]c2c1 | 5 | 9 | 1.1 | -4 | 2 | 1
CCOC(=O)c1c(C)n(-c2ccc(OC)cc2)c2ccc(O)c(CN(C)C)c12 | . | . | . | -12 | . | .
SMILES | WT yeast gro inh | Rad51 HR inh | PMI act hi M6P | Calpain2 inh | L major viab | PMI activator
CCc1ccc(C(=O)COC(=O)c2cncc(Br)c2)cc1 | -11 | 7 | 1 | 10 | -7 | 1.1
Fc1cccc(CCN2C(=S)NC[C@@H]2Cc2ccccc2)c1 | 66* | 2 | 1 | 27 | 5 | 0.9
Cc1ccc(CNC(=O)COC(=O)CCC(=O)c2cccs2)cc1 | -6 | 20 | 1 | 15 | 18 | 1
Cn1nc(-c2ccccc2)c(CO)c1Oc1ccc(F)cc1 | -7 | -5 | 1 | -1 | 1 | 1
Cc1sc2ncnc(SC(C)C(=O)N3c4ccccc4Sc4ccccc43)c2c1C (stereo not drawn) | 25 | -6 | 1 | -42 | 4 | 0.9
CC(OC(=O)c1ccc2c(=O)n3c(nc2c1)CCCCC3)C(=O)Nc1ccc(F)cc1Cl (stereo not drawn) | 18 | -4 | 1 | -16 | 56* | 1
CCN(C(=O)CSc1nnc(-c2ccncc2)n1Cc1ccccc1)C1CCS(=O)(=O)C1 (stereo not drawn) | -10 | 1 | 1 | -26 | -9 | 1
Clc1ccc(-c2c[n+](Cc3ccc(Cl)cc3Cl)c3n2CCCCC3)cc1 | . | 19 | . | 7 | . | .
CCOc1cc(S(=O)(=O)NCc2ccccc2)c(OCC)cc1-n1cnnn1 | . | -4 | . | . | -2 | .
Cc1cc(C)nc(NC(=O)C2c3ccccc3Oc3ccccc32)n1 | 4 | -4 | 1 | -26 | -3 | 1
Clc1ccc(CSc2nnc(-c3c[nH]c4ccccc34)o2)cc1 | -1 | -2 | 1 | 23 | 7 | 0.9
O=C(Cc1ccccc1)c1c[nH]c(C(=O)NC2CCCC2)c1 | -6 | -73 | 1 | 24 | 2 | 1.1
Cc1ccc(C)c(Nc2ncnc(N)c2[N+](=O)[O-])c1 | -8 | -7 | 0.9 | -16 | 61* | 0.9
CC(=O)N(c1ccccc1)c1nc(/C=C/C(=O)Nc2c(C)cc(C)cc2C)cs1 | 2 | . | 1 | -14 | 39 | 1
O=C(Nc1nc(-c2cccs2)cs1)c1ccc(Cl)s1 | 81* | 1 | 0.9 | 36 | 36 | 0.9
Fc1ccc(C2c3cccn3CCN2C(=S)Nc2cccc(F)c2)cc1 (stereo not drawn) | 80* | 12 | 0.8 | -24 | 21 | 0.8
C#C[C@]1(O)CC[C@H]2[C@@H]3CCc4cc(OC5CCCC5)ccc4[C@H]3CC[C@@]21C | 96* | -2 | 0.8 | -62 | . | 0.8
CCCNC(=S)Nc1ccc(F)cc1F | . | 12 | . | -11 | . | .
O=C(N/N=C/c1cc(Cl)cc([N+](=O)[O-])c1O)c1cc(-c2ccccn2)nc2ccccc12 | . | 11 | . | -93 | . | .
COc1cccc(-n2cnc3sc(C)c(C)c3c2=O)c1 | -10 | -6 | 0.7 | 10 | 1 | 1
COc1ccc(C(=O)C2CCCN(C3Cc4ccccc4C3)C2)c(OC)c1 (stereo not drawn) | 16 | -6 | . | -49 | 94* | .
CCn1c(-c2ccccc2)csc1=Nc1ccc(S(=O)(=O)O)cc1 | -7 | 2 | 1.2 | -12 | 55* | 1.2
COCCCNC(=S)NNC(=O)c1ccc(S(=O)(=O)N2CCC(C)CC2)cc1 | -8 | 0 | 1.1 | -11 | -3 | 1
